Screening data as filed in PubChem.
HDAC3 inhib = human HDAC3 inhibition; recombinant HDAC3, fluorogenic peptide/trypsin coupled, fluorescence; inhibition, % at 8.3 µM; hit rate 0.15% among 320,000; AID 2718; in the data active = inhibition above about 26%, passing the limit was not always enough
Target sequence (O15379 whole entry, looked up): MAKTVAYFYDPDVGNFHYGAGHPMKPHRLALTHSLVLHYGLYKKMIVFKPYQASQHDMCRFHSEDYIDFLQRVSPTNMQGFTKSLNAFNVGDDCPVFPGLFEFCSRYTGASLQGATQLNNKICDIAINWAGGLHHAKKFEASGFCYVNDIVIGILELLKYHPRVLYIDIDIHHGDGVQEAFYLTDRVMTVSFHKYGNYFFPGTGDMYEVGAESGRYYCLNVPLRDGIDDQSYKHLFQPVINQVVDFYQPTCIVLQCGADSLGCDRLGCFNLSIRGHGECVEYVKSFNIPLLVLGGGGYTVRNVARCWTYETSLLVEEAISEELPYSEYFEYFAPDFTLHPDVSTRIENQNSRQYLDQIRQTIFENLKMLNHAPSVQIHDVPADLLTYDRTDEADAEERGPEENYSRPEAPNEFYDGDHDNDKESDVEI
SENP1 FRET inh = inhibitors of human SENP1 SUMO protease catalytic domain. Q9P0U3. recombinant SENP1 catalytic domain, CyPet-SUMO1-YPet FRET cleavage. inhibition, % at 10 µM. hit rate 0.21% among 360,000;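 active = inhibition at least 30% at 10 µM, raw YFP signal under a set limit, fluorescence ratio 0.5 to 1.5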
Target sequence (Q9P0U3 419-644 limits assumed): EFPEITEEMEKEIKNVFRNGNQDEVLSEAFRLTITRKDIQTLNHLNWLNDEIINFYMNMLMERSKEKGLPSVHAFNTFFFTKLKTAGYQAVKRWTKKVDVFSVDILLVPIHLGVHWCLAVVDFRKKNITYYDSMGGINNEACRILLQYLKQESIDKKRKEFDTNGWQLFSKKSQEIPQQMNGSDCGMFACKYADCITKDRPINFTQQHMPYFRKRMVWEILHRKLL
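Test system: human SENP1 catalytic domain; medium: Tris pH 8 buffer plus EDTA, NaCl, BME, BSA, NP40, catalase; incubation: 50 min reaction at room temperature; technique: FRET, CFP and YFP emission; controls: no-enzyme low control and enzyme-plus-DMSO high control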
PfM18AAP inh = blocks P. falciparum M18 aspartyl aminopeptidase. recombinant PfM18AAP, H-Glu-NHMec fluorogenic cleavage. inhibition, % at 7.35 µM. hit rate 1.2% among 290,000;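 active = inhibition above the campaign mean inhibition over all tested compounds plus 3 SD, cut at about 28% in these data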
FXN GAA850 act = frataxin GAA850 promoter activation; HEK293 lucGAA850 FXN promoter luciferase reporter, 24 h; percent of 10 µM SAHA response; activation, % at 6 µM; hit rate 0.56% among 360,000; AID 540364;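 active = activation above the average of all compounds screened plus 3 SD, cutoff fixed separately per campaign, cut at about 7.5% in these data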
AHR act = human AHR activation; P35869; AHR-responsive luciferase reporter cells, luminescence; activation, % at 5 µM; hit rate 2.5% among 320,000; AID 2796; in the data active = activation above about 47%
Fh CTSL1 inh = blocks F. hepatica cathepsin L1 in PFM18AAP counter-screen | recombinant F. hepatica cathepsin L1, Z-Leu-Arg-MCA fluorescence | inhibition, % at 5.96 µM | hit rate 0.49% among 300,000 | AID 1906;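 active = inhibition above the mean of all tested compounds plus 3 SD, set per screening campaign, cut at about 17% in these data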
A number is an active result. This is a sample that favours compounds with a hit; in the whole collection about 4.2% have one here.

Screening COc1cc(Cl)c(C)cc1NC(=O)CCN1C(=O)NC(C)(C)C1=O returned SENP1 FRET inh inactive and FXN GAA850 act inactive.
`O=C(O)c1cc(S(=O)(=O)Nc2ccc3oc(=O)sc3c2)ccc1O` gave HDAC3 inhib inactive, PfM18AAP inh 50.9, AHR act inactive and Fh CTSL1 inh inactive.
`COc1ccc([N+](=O)[O-])cc1NC(=O)CSc1nccc(C)n1` gave HDAC3 inhib inactive, SENP1 FRET inh inactive, PfM18AAP inh inactive, FXN GAA850 act inactive, AHR act 69 and Fh CTSL1 inh inactive.
Screening CCN(c1ccccc1)S(=O)(=O)c1cc(NC(=O)CN2CCN(C)CC2)ccc1Cl returned HDAC3 inhib inactive, SENP1 FRET inh inactive, FXN GAA850 act inactive and AHR act inactive.
`O=C(Nc1cccnc1)c1cccc([N+](=O)[O-])c1` gave HDAC3 inhib inactive, SENP1 FRET inh inactive, PfM18AAP inh inactive, FXN GAA850 act inactive, AHR act inactive and Fh CTSL1 inh inactive.
Screening CCOc1ccc(N(CC(=O)Nc2ccccc2C(=O)N2CCCC2)S(C)(=O)=O)cc1 returned HDAC3 inhib inactive, SENP1 FRET inh inactive, PfM18AAP inh inactive, FXN GAA850 act inactive, AHR act inactive and Fh CTSL1 inh inactive.
Screening CC(=O)/C(=N\Nc1ccccc1)Sc1cccc2cccnc12 returned HDAC3 inhib inactive, SENP1 FRET inh inactive, PfM18AAP inh 31, FXN GAA850 act inactive, AHR act inactive and Fh CTSL1 inh inactive.
`CC(=O)Nc1cc(-c2cccc(C(=O)N(C)C)c2)cn2c(-c3ccc(C(C)=O)cc3)cnc12` gave SENP1 FRET inh inactive and FXN GAA850 act inactive.
For CC(=O)c1c(C)[nH]c(C(=O)CSc2nnc(C)s2)c1C the results were HDAC3 inhib inactive, SENP1 FRET inh inactive, PfM18AAP inh inactive, FXN GAA850 act inactive, AHR act 68 and Fh CTSL1 inh inactive.
Screening Cc1ccc(-c2n[nH]c(=S)n2/N=C/c2cccs2)cc1 returned HDAC3 inhib inactive, SENP1 FRET inh inactive, PfM18AAP inh inactive, FXN GAA850 act inactive, AHR act 55.0 and Fh CTSL1 inh inactive.
Screening CCn1c(=O)cc(OCC(=O)N2CCN(c3ccc(F)cc3)CC2)c2ccccc21 returned SENP1 FRET inh inactive, PfM18AAP inh inactive, FXN GAA850 act inactive, AHR act 54 and Fh CTSL1 inh inactive.
For Cc1c(=O)n(OCc2ccc(Cl)cc2)c2ccccc2[n+]1[O-] the results were HDAC3 inhib inactive, SENP1 FRET inh inactive, PfM18AAP inh inactive, FXN GAA850 act inactive, AHR act 59 and Fh CTSL1 inh inactive.
For CC1=C(C(=O)N2CCCCCC2)CC(CC(=O)NC2CCCC2)C(=O)N1Cc1ccc(F)cc1 (stereo unspecified) the results were SENP1 FRET inh inactive.
Screening COc1ccc2nc(-c3ccccn3)[nH]c2c1 returned HDAC3 inhib inactive, SENP1 FRET inh inactive, PfM18AAP inh inactive, FXN GAA850 act inactive, AHR act 47 and Fh CTSL1 inh inactive.
For NC(=O)c1nsc(C(=O)N(c2ccc(F)cc2)C(C(=O)NCC2CCCO2)c2c[nH]c3ccccc23)c1N (stereo unspecified) the results were HDAC3 inhib inactive, SENP1 FRET inh inactive, PfM18AAP inh inactive, FXN GAA850 act inactive, AHR act 74.1 and Fh CTSL1 inh inactive.
CSc1ccc(Cn2c(C)c(C(=O)NCc3cccc(C(F)(F)F)c3)sc2=O)cc1 was read as SENP1 FRET inh inactive and FXN GAA850 act inactive.
For COc1ccc(C(=O)Nc2cccc3nc(C)ccc23)cc1OC the results were HDAC3 inhib inactive, SENP1 FRET inh inactive, PfM18AAP inh inactive, FXN GAA850 act inactive, AHR act inactive and Fh CTSL1 inh inactive.
CN1CCS/C1=C/C=C1\SC(=S)N(CC(=O)O)C1=O was read as HDAC3 inhib inactive, SENP1 FRET inh 66, PfM18AAP inh inactive, FXN GAA850 act inactive, AHR act inactive and Fh CTSL1 inh inactive.
For CN1CCN(C(=O)/C(=C/c2cn(C)c3ccccc23)NC(=O)c2ccccc2)CC1 the results were HDAC3 inhib inactive, SENP1 FRET inh inactive, PfM18AAP inh inactive, FXN GAA850 act inactive, AHR act 50 and Fh CTSL1 inh inactive.
CCc1ccccc1NC(=O)c1cc([N+](=O)[O-])ccc1N1CCOCC1 was read as HDAC3 inhib inactive, SENP1 FRET inh inactive, PfM18AAP inh inactive, FXN GAA850 act inactive, AHR act inactive and Fh CTSL1 inh inactive.
Screening Cc1cc(C)c(NC(=O)c2ccccc2CCc2ccccc2)c(C)c1 returned HDAC3 inhib inactive, SENP1 FRET inh inactive, PfM18AAP inh inactive, FXN GAA850 act inactive, AHR act inactive and Fh CTSL1 inh 17.1.
For O=C(C[C@H]1C/C=C\C[C@@H](Cc2ccc(F)cc2)C(=O)OC[C@@H]2CCCN2C1=O)NCCO the results were HDAC3 inhib inactive, SENP1 FRET inh inactive, FXN GAA850 act inactive and AHR act inactive.
For CCCCCCCCCCCCCCCC[N+](C)(C)CCN(Cc1ccc(OC)cc1)c1ncccn1 the results were HDAC3 inhib 63, SENP1 FRET inh inactive, FXN GAA850 act inactive, AHR act inactive and Fh CTSL1 inh inactive.
For CCOC(=O)[C@]12CCC=C1N(Cc1ccccc1)C(=O)[C@H](CC(=O)N1CCOCC1)C2 the results were SENP1 FRET inh inactive.
`O=C(O)C(=O)/C(=C\c1ccc(Cl)cc1)c1ccc2ccccc2n1` gave HDAC3 inhib inactive, SENP1 FRET inh inactive, PfM18AAP inh inactive, FXN GAA850 act inactive, AHR act 65 and Fh CTSL1 inh inactive.
Cc1nc(Nc2ccc3c(c2)OCCO3)c2oc3ccccc3c2n1 was read as HDAC3 inhib inactive, SENP1 FRET inh inactive, PfM18AAP inh inactive, FXN GAA850 act inactive, AHR act inactive and Fh CTSL1 inh inactive.
CC(Nc1n[nH]c(=O)[nH]c1=O)C(=O)N/N=C/c1cccs1 (stereo unspecified) was read as HDAC3 inhib inactive, SENP1 FRET inh inactive, PfM18AAP inh inactive, FXN GAA850 act inactive, AHR act inactive and Fh CTSL1 inh inactive.
`COc1ccc(C(=O)CSC2=C(C#N)C3(CCCCC3)C(C#N)=C(N)N2)cc1` gave HDAC3 inhib inactive, SENP1 FRET inh inactive, PfM18AAP inh inactive, FXN GAA850 act inactive, AHR act 51.8 and Fh CTSL1 inh inactive.
Screening O=C(CN1C(=O)/C(=C/c2ccco2)SC1=S)Nc1ccc(C(=O)O)c(O)c1 returned HDAC3 inhib inactive, SENP1 FRET inh inactive, PfM18AAP inh 47.2, FXN GAA850 act inactive, AHR act inactive and Fh CTSL1 inh inactive.
Screening Cc1ccc(-c2nc3cccnc3s2)cc1NS(=O)(=O)c1cccs1 returned HDAC3 inhib inactive, SENP1 FRET inh inactive, PfM18AAP inh inactive, FXN GAA850 act inactive, AHR act 59 and Fh CTSL1 inh inactive.
